PMI act = activators of human phosphomannose isomerase; P34949; purified human PMI, coupled resazurin fluorescence, 20 min; active compounds read high; 1 = vehicle control, 0 substrate-free wells; activation factor at 20 µM; 190,000 tested, 0.005% active;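 active = activation factor of 2 or more at 20 µM, relative to plate controls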
Target sequence (P34949 whole entry, looked up): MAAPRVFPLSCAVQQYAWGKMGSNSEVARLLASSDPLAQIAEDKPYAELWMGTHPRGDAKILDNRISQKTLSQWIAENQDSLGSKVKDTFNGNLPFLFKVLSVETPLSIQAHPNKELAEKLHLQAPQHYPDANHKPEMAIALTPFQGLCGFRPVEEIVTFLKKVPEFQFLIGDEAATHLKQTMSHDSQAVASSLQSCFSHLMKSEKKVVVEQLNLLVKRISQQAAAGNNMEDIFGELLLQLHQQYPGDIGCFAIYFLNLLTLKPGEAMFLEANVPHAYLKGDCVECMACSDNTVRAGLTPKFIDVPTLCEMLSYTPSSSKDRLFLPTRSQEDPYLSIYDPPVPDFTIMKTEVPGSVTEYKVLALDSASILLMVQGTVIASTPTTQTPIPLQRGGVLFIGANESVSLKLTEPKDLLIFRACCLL
L major viab = Leishmania major promastigote growth inhibition | 200,000 tested, 9% active | inhibition, % at 10 µM | Leishmania major promastigotes, resazurin fluorescence viability; in the data active = inhibition above about 50%;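 also: promastigotes grown with compound for 44 hours at 28 °C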
PTEN del growth = PTEN-deleted cell growth suppression; HCT116 PTEN-null viability, CellTiter-Glo, 60 h; active compounds read low; viability, % at 10 µM; AID 827; 140,000 tested, 1.2% active;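 active = viability at or below a set limit, 4 SD under the median of all tested compounds, cut at about 3.7% in these data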;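 also: PTEN knockout HCT116 line with beta catenin targeted HCT116 as companion control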
HCT116 bCat-KO = beta-catenin-lacking colon tumor cell growth suppression. AID 818. HCT116 beta-catenin knockout viability, CellTiter-Glo, 60 h; active compounds read low. viability, % at 10 µM. 140,000 tested, 1.5% active;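 active = viability at or under a set limit, the compound median less 4 SD, cut at about 6% in these data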;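 also: 0% = Hyamine 1622 control at 20 µM and 100% = untreated cell control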
PMI act satM6P = increases human PMI activity with near-saturating mannose 6-phosphate; activation factor at 20 µM; 190,000 tested, 0.34% active; coupled PMI enzyme assay, resazurin fluorescence, 20 min; active compounds read high; 1 = untreated enzyme, 0 = substrate-free blank; P34949;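 active = activation factor of 2 or more at 20 µM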
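Material: human phosphomannose isomerase with PGI, G6PDH, diaphorase coupling enzymes / Reagent: Man-6-P substrate 1.0 mM / Dosing: single compound dose of 20 µM, 1% DMSO final / Incubation: enzyme reaction with compound 20 min at room temperature / Signal: resorufin fluorescence (Ex 544/Em 590 nm) from resazurin via diaphorase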
* hit, by the source's call; / = no result given. In the library only some 9.6% were active in any assay of this set; here they are far more common.

SMILES	PMI act	L major viab	PTEN del growth	HCT116 bCat-KO	PMI act satM6P
O=C(O)C1SCCN1S(=O)(=O)c1ccc(N=NN2CCOCC2)cc1 (stereo unspecified)	1.1	-3.9	/	/	1
Cc1ccc2[nH]c(=O)c(CN(CC3CCCO3)S(=O)(=O)c3cccc4nsnc34)cc2c1 (stereo unspecified)	0.9	13.1	55.3	61.0	0.9
COc1cc2[nH]c(=O)n(CCC(=O)N3CCN(c4cc(Cl)ccc4C)CC3)c(=O)c2cc1OC	1	-0.5	1.9*	2.1*	1
CSc1ccc(C(=S)N2CCN(CCO)CC2)cc1	0.9	74.7*	90.6	100.6	1
COc1cccc(C2C=C(c3ccc(Br)s3)Nc3ncnn32)c1OC (stereo unspecified)	1.4	-3.5	92.7	81.5	1.8
Cc1[nH]n(-c2ncc(-c3ccc(Cl)cc3)s2)c(=O)c1C(c1ccc(Cl)cc1)C(C#N)C#N (stereo unspecified)	1.4	98.7*	91.5	86.7	1.5
Cc1nc([N+](=O)[O-])c(Sc2nc3ccc([N+](=O)[O-])cc3[nH]2)n1Cc1ccccc1	1	53.7*	5.0	6.6	1
Cc1csc(=Nc2cccnc2)n1CC1CCCCC1	0.9	2.7	87.7	80.5	1
O=C(NCCCn1ccnc1)c1nn2c(C(F)(F)F)cc(-c3ccc(Br)cc3)nc2c1Cl	0.9	100.2*	46.6	22.9	0.9
O=C(C1=C[C@@H](c2coc3ccccc3c2=O)C[C@@H](OCCCCO)O1)N1CCN(Cc2ccc3c(c2)OCO3)CC1	0.9	12.6	/	/	1
Cc1cc(Nc2ccccc2)nc(NCc2ccccc2)n1	1	100.2*	5.5	6.8	1
CCOC(=O)C1CCCN(C(=O)c2ccccc2[N+](=O)[O-])C1 (stereo unspecified)	1.1	-6.3	/	/	1
COc1ccc(N2C(=O)C(CN3CCN(C)CC3)C2c2ccccc2)cc1 (stereo unspecified)	0.9	95.3*	/	/	0.9
N=C1c2ccccc2CN1NC(=O)c1cccc(S(=O)(=O)N2CCCC2)c1	1	-4.0	100.5	86.2	1.1
CCOC(=O)C(CC)(CC)C(=O)/C=C/c1cccc(Br)c1	/	100.0*	/	/	/
COc1cc2c3c(c1)-c1c(sn(-c4cc(OC)ccc4OC)c1=S)C(C)(C)N3C(=O)C2=O	1	-4.9	1.2*	2.4*	1
COCCNc1ccc([N+](=O)[O-])cc1C(=O)Nc1cccc(C)n1	1	2.2	/	/	0.9
COc1cccc(CNC(=O)c2ccc(S(=O)(=O)N3CCCC3)cc2)c1	0.9	1.1	104.3	100.9	0.9
CC1C/C(=C/c2ccco2)C(=O)/C(=C/c2ccco2)C1 (stereo unspecified)	1.2	6.5	60.1	55.9	1.3
CCn1c(=O)n(CC)c2cc(S(=O)(=O)Nc3c(C)cccc3C)ccc21	1.1	98.4*	101.3	84.3	1.1
O=C(CCl)N(C/C=C/c1ccccc1)c1ccc2c(c1)OCCO2	0.9	76.1*	/	/	0.6
CC1CCCCN1c1ncnc2ccccc12 (stereo unspecified)	1	9.6	36.7	20.3	1
Cc1[nH]nc(SCC(=O)NCc2ccc(Cl)cc2)c1[N+](=O)[O-]	1	35.7	93.3	91.8	1
CC[C@@H](C)[C@@H](C(=O)N1CCNCC1)n1cc(CCC(=O)O)nn1	1	-3.9	/	/	1.1
CCOc1ccccc1OCC(=O)NCCc1ccc(S(N)(=O)=O)cc1	1	-8.5	/	/	0.9
SMILES	PMI act	L major viab	PTEN del growth	HCT116 bCat-KO	PMI act satM6P
CCOC(=O)C1(CCOc2ccccc2)CCN(Cc2cnc(C)s2)CC1	0.9	78.9*	/	/	0.9
CCCCCCCCCCCCCCCC(O)C(N)CO (stereo unspecified)	1.2	100.5*	1.5*	1.9*	1.2
Fc1ccc(C(c2nnnn2C2CCCC2)N2CCc3ccccc32)cc1 (stereo unspecified)	1	2.6	72.1	74.8	1
COc1ccc(/C=C/C(=O)NC(=S)NN2CCCCC2c2cccnc2)cc1OC (stereo unspecified)	0.9	24.8	99.1	98.8	0.9
OC1(c2ccc3ccccc3c2)CCN(Cc2ccccc2)C1 (stereo unspecified)	1.1	93.9*	76.0	87.1	1.2
O=C(CN1CCOCC1)Nc1cccc(C(=O)Nc2cccc(C(F)(F)F)c2)c1	0.9	-0.7	79.7	80.1	0.9
COc1ccc(Cl)cc1NC(=O)Nc1cccc([N+](=O)[O-])c1C	0.8	21.0	3.9	3.1*	0.8
